Data as given in ChEMBL document CHEMBL3797137, “New ligands of the ghrelin receptor based on the 1,2,4-triazole scaffold by introduction of a second chiral center” (Bioorg Med Chem Lett, 2016).
The source made the active and inactive calls. No cut-off for these calls is given here.

What was measured:
[1] = target: T1, Growth hormone secretagogue receptor type 1 (Homo sapiens, UniProt Q92847); assay: Displacement of [125I]-His9-ghrelin from human GHS-R1a transfected in pig LLC PK-1 cell membranes after 60 mins by gamma counting method
T1 sequence (Q92847 whole entry): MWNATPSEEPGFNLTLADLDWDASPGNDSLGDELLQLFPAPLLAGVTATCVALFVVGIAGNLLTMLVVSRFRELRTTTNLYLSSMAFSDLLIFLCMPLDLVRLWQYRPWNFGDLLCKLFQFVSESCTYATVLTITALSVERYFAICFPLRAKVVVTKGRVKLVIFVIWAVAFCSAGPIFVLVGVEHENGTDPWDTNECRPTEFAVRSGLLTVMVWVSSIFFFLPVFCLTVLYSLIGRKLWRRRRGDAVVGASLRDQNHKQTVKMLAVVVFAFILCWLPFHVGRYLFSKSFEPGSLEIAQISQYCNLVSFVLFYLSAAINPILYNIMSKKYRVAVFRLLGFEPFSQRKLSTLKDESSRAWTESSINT
Outline: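 Competition binding on membranes from LLC PK-1 cells transfected with GHS-R1a, using 0.3 nM ¹²⁵I-His9-ghrelin against increasing compound concentrations. Ki derived from the binding curves.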

[2] = target: T1, Growth hormone secretagogue receptor type 1; assay: Antagonist activity at human GHS-R1a transfected in CHO cells assessed as inhibition of ghrelin-induced intracellular calcium mobilization measured over 60 secs by fluo-4AM dye-based fluorometric method; type: functional, cell-based
[3] = target: T1, Growth hormone secretagogue receptor type 1; assay: Antagonist activity at human GHS-R1a transfected in mouse LTK cells after 6 hrs by CRE/luciferase reporter gene assay in presence of ghrelin and rolipram; type: functional, cell-based
Outline: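 Mouse LTK- cells stably carrying a CMV minimal promoter–3×CRE–luciferase construct, incubated 6 h with rolipram, saturating ghrelin and varied compound concentrations. Cells were then lysed and luminescence read. IC50 fitted from the curves.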

[4] = target: T1, Growth hormone secretagogue receptor type 1; assay: Competitive binding affinity to human SNAP-tagged GHS-R1a expressed in HEK293T cells incubated at 4 degC for 3 hrs or at room temperature for 1 hr by Tag-lite assay; type: cell-based, HEK-293T
Outline: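 Tag-lite binding measured by FRET between terbium cryptate attached to SNAP-tag-fused GHS-R1a and a red fluorescent high-affinity ghrelin ligand. Ki obtained from the fluorescent binding data.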

[5] = target: T1, Growth hormone secretagogue receptor type 1; assay: Inverse agonist activity at human GHS-R1a expressed in HEK293T cells after 45 mins by HTRF-based IP3 turnover assay; type: functional, cell-based, HEK-293T; details: for Emax: HEK-293T
[6] = target: T1, Growth hormone secretagogue receptor type 1; assay: Antagonist activity at human GHS-R1a expressed in HEK293T cells assessed as inhibition of ghrelin-induced stimulation at 10^-5 M after 45 mins by HTRF-based IP3 turnover assay; type: functional, cell-based; details: HEK-293T
[7] = target: T1, Growth hormone secretagogue receptor type 1; assay: Partial agonist activity at human GHS-R1a expressed in HEK293T cells at 10^-5 M after 45 mins by HTRF-based IP3 turnover assay; type: functional, cell-based; details: HEK-293T
[8] = target: T1, Growth hormone secretagogue receptor type 1; assay: Agonist activity at human GHS-R1a expressed in HEK293T cells after 45 mins by HTRF-based IP3 turnover assay; type: functional, cell-based, HEK-293T; details: for Emax: HEK-293T
[9] = target: T1, Growth hormone secretagogue receptor type 1; assay: Antagonist activity at human GHS-R1a expressed in HEK293T cells assessed as inhibition of ghrelin-induced stimulation after 45 mins by HTRF-based IP3 turnover assay; type: functional, cell-based; details: HEK-293T

| SMILES | Ki [1] [nM] | IC50 [2] [nM] | IC50 [3] [nM] | Ki [4] [nM] | other results |
| --- | --- | --- | --- | --- | --- |
| COc1ccc(Cn2c([C@@H](N)Cc3ccccc3)nnc2[C@@H](Cc2c[nH]c3ccccc23)NC(=O)c2ccccn2)cc1 | 62 | 150 | 320 |  |  |
| CC(C)C[C@H](NC(=O)[C@H](CC(C)C)NC(=O)[C@@H](Cc1c[nH]c2ccccc12)NC(=O)[C@H](Cc1ccccc1)NC(=O)[C@@H](Cc1c[nH]c2ccccc12)NC(=O)[C@@H](N)CCCCN)C(N)=O |  |  |  | 255 | EC50 [5]: 100 nM; Emax [5]: -55% |
| COc1ccc(Cn2c([C@H](N)Cc3c[nH]c4ccccc34)nnc2[C@@H](Cc2c[nH]c3ccccc23)NC(=O)C(C)(C)N)cc1 | 131 | 90 | 130 |  |  |
| COc1ccc(Cn2c([C@H](Cc3c[nH]c4ccccc34)NC(C)=O)nnc2[C@@H](Cc2c[nH]c3ccccc23)NC(=O)C(C)(C)N)cc1 | > 1000 | > 1000 | > 1000 |  |  |
| COc1ccc(Cn2c([C@@H](Cc3ccccc3)NC(C)=O)nnc2[C@@H](Cc2c[nH]c3ccccc23)NC(=O)CO)cc1 | 0.8 | 2 | 8 |  | inhibition [6]: Active; Activity [7]: Active |
| COc1ccc(Cn2c([C@H](Cc3c[nH]c4ccccc34)NC(C)=O)nnc2[C@@H](Cc2c[nH]c3ccccc23)NC(=O)c2ccccn2)cc1 | 62 | 190 | 100 |  |  |
| COc1ccc(Cn2c([C@@H](Cc3ccccc3)NC(C)=O)nnc2[C@@H](Cc2c[nH]c3ccccc23)NC(=O)c2ccccn2)cc1 |  |  |  |  | Activity [7]: Active |
| COc1ccc(Cn2c([C@@H](Cc3c[nH]c4ccccc34)NC=O)nnc2[C@@H](Cc2c[nH]c3ccccc23)NC(=O)C(C)(C)N)cc1 | 46 | 33 | 60 |  |  |
| COc1ccc(Cn2c([C@H](N)Cc3ccccc3)nnc2[C@@H](Cc2c[nH]c3ccccc23)NC(=O)C(C)(C)N)cc1 | 154 | 135 | 115 |  |  |
| COc1ccc(Cn2c([C@@H](Cc3c[nH]c4ccccc34)NC=O)nnc2[C@@H](Cc2c[nH]c3ccccc23)NC(=O)[C@@H](N)CCCCN)cc1 |  |  |  | 8 | EC50 [8]: 10 nM; Emax [8]: 89% |
| COc1ccc(Cn2c([C@H](Cc3c[nH]c4ccccc34)NC(=O)[C@H]3CNCCO3)nnc2[C@@H](Cc2c[nH]c3ccccc23)NC(=O)[C@@H](CC(C)C)NC(=O)[C@@H](CC(C)C)NC(C)=O)cc1 (stereo in doubt) |  |  |  | 50 | EC50 [8]: 60 nM; Emax [8]: 75% |
| COc1ccc(Cn2c([C@@H](Cc3c[nH]c4ccccc34)NC(C)=O)nnc2[C@@H](Cc2c[nH]c3ccccc23)NC(=O)C(C)(C)N)cc1 | 12 |  | 22 |  |  |
| COc1ccc(Cn2c([C@@H](Cc3c[nH]c4ccccc34)NC(=O)[C@H](CC(C)C)NC(=O)[C@H](CC(C)C)NC(C)=O)nnc2[C@@H](Cc2c[nH]c3ccccc23)NC(=O)C(C)(C)N)cc1 |  |  |  | 30 | EC50 [8]: 0.8 nM; Emax [8]: 80% |
| COc1ccc(Cn2c([C@@H](N)Cc3c[nH]c4ccccc34)nnc2[C@@H](Cc2c[nH]c3ccccc23)NC(=O)C(C)(C)N)cc1 | > 1000 | > 1000 | > 1000 |  |  |
| COc1ccc(Cn2c([C@@H](N)Cc3ccccc3)nnc2[C@@H](Cc2c[nH]c3ccccc23)NC(=O)C(C)(C)N)cc1 | > 1000 | > 1000 | > 1000 |  |  |
| COc1ccc(Cn2c([C@@H](Cc3c[nH]c4ccccc34)NC(=O)C(CC(C)C)C(=O)N[C@@H](CC(C)C)C(N)=O)nnc2[C@@H](Cc2c[nH]c3ccccc23)NC(=O)[C@@H](N)CCCCN)cc1 (mixture of isomers) |  |  |  | 210 | EC50 [8]: 170 nM; Emax [8]: 60% |
| COc1ccc(Cn2c([C@@H](Cc3c[nH]c4ccccc34)NC(C)=O)nnc2[C@@H](Cc2c[nH]c3ccccc23)NC(=O)[C@@H](N)CCCCN)cc1 |  |  |  | 2.5 | EC50 [8]: 4 nM; Emax [8]: 89% |

More lines, main results first:

| Ki [1] [nM] | IC50 [2] [nM] | IC50 [3] [nM] | Ki [4] [nM] | SMILES | other results |
| --- | --- | --- | --- | --- | --- |
|  |  |  | 3 | COc1ccc(Cn2c([C@@H](Cc3c[nH]c4ccccc34)NC(=O)[C@H](CC(C)C)NC(=O)[C@H](CC(C)C)NC(C)=O)nnc2[C@@H](Cc2c[nH]c3ccccc23)NC(=O)C(C)(C)O)cc1 | EC50 [8]: 74 nM; Emax [8]: 75% |
| 4 | 2 | 2 |  | COc1ccc(Cn2c([C@@H](Cc3ccccc3)NC(C)=O)nnc2[C@@H](Cc2c[nH]c3ccccc23)NC(=O)c2ncccc2F)cc1 | Activity [7]: Active |
|  |  |  | 2 | COc1ccc(Cn2c(C(Cc3c[nH]c4ccccc34)NC(=O)C3CCNCC3)nnc2[C@@H](Cc2c[nH]c3ccccc23)NC(=O)C(CC(C)C)NC(=O)C(CC(C)C)NC(C)=O)cc1 (single isomer, unassigned) | EC50 [8]: 4.4 nM; Emax [8]: 108% |
|  |  |  | 17 | COC(=O)C(CC(C)C)C(=O)N[C@H](Cc1c[nH]c2ccccc12)c1nnc([C@@H](Cc2c[nH]c3ccccc23)NC(=O)[C@@H](N)CCCCN)n1Cc1ccc(OC)cc1 (mixture of isomers) | EC50 [8]: 20 nM; Emax [8]: 81% |
| 9 | 3 | 2 |  | COc1ccc(Cn2c([C@@H](Cc3c[nH]c4ccccc34)NC(C)=O)nnc2[C@@H](Cc2c[nH]c3ccccc23)NC(=O)c2ccccn2)cc1 |  |
| 154 | 1200 | 410 |  | COc1ccc(Cn2c([C@H](Cc3c[nH]c4ccccc34)NC=O)nnc2[C@@H](Cc2c[nH]c3ccccc23)NC(=O)c2ccccn2)cc1 |  |
| 8 | 3 | 8 |  | COc1ccc(Cn2c([C@@H](Cc3ccccc3)NC=O)nnc2[C@@H](Cc2c[nH]c3ccccc23)NC(=O)c2ccccn2)cc1 | Activity [7]: Active |
| > 1000 | > 1000 | > 1000 |  | COc1ccc(Cn2c([C@H](Cc3ccccc3)NC(C)=O)nnc2[C@@H](Cc2c[nH]c3ccccc23)NC(=O)C(C)(C)N)cc1 |  |
|  |  |  | 220 | COC(=O)[C@H](CC(C)C)NC(=O)C(CC(C)C)C(=O)N[C@H](Cc1c[nH]c2ccccc12)c1nnc([C@@H](Cc2c[nH]c3ccccc23)NC(=O)[C@@H](N)CCCCN)n1Cc1ccc(OC)cc1 (stereo not given in full) | EC50 [8]: 82 nM; Emax [8]: 82% |
| 11 | 4 | 4 |  | COc1ccc(Cn2c([C@@H](Cc3ccccc3)NC(C)=O)nnc2[C@@H](Cc2c[nH]c3ccccc23)NC(=O)c2cc(F)cc(F)n2)cc1 | Activity [7]: Active |
|  |  |  | 3 | COc1ccc(Cn2c([C@@H](Cc3c[nH]c4ccccc34)NC(=O)CO)nnc2[C@@H](Cc2c[nH]c3ccccc23)NC(=O)[C@H](CC(C)C)NC(=O)[C@H](CC(C)C)NC(C)=O)cc1 | Emax [9]: 0% |
|  |  |  | 110 | COc1ccc(Cn2c([C@@H](Cc3c[nH]c4ccccc34)NC(=O)[C@H](CC(C)C)NC(=O)[C@H](CC(C)C)NC(C)=O)nnc2[C@@H](Cc2c[nH]c3ccccc23)NC(=O)[C@@H](N)CCCCN)cc1 | EC50 [5]: 70 nM; Emax [5]: -37% |
| 2 | 3 | 9 |  | COc1ccc(Cn2c([C@@H](Cc3ccccc3)NC(C)=O)nnc2[C@@H](Cc2c[nH]c3ccccc23)NC(=O)[C@@H]2CNCCO2)cc1 | Activity [7]: Active |
| 18 | 4 | 7 |  | COc1ccc(Cn2c([C@H](N)Cc3ccccc3)nnc2[C@@H](Cc2c[nH]c3ccccc23)NC(=O)c2ccccn2)cc1 |  |
| 59 | 43 | 113 |  | COc1ccc(Cn2c([C@@H](Cc3ccccc3)NC=O)nnc2[C@@H](Cc2c[nH]c3ccccc23)NC(=O)C(C)(C)N)cc1 |  |
| 9 | 4 | 3 |  | COc1ccc(Cn2c([C@@H](Cc3ccccc3)NC(C)=O)nnc2[C@@H](Cc2c[nH]c3ccccc23)NC(=O)C2=CCCCO2)cc1 | Activity [7]: Active |
| 46 | 90 | 70 |  | COc1ccc(Cn2c([C@@H](Cc3ccccc3)NC(C)=O)nnc2[C@@H](Cc2c[nH]c3ccccc23)NC(=O)C(C)(C)N)cc1 |  |
